# DSG3 Ab inh: blocks pemphigus antibody binding to human desmoglein-3; AID 588358; 0.48% of 310,000 active; binding (percent of control), % at 10 µM; P32926; DSG3-coupled beads, scFv-anti-DSG3-GFP binding, flow cytometry; active compounds read low;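 active = binding more than 3 SD below its plate's average and above zero; inconclusive = below that plate limit but binding exactly zero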;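 also: hits lower antibody fragment binding to DSG3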
# ALR H2O2 inh: blocks human ALR sulfhydryl oxidase activity; purified ALR, DTT oxidation, H2O2 HRP-luminol luminescence; inhibition, % (concentration not given with the values); 3.8% of 290,000 active; AID 485317;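 active = mean replicate inhibition above about 79%, with every replicate also reaching it, limit read from the data; inconclusive = only one of the two criteria met; inactive = mean below limit and not every replicate reaching it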
# Target sequence (P55789 whole entry, looked up): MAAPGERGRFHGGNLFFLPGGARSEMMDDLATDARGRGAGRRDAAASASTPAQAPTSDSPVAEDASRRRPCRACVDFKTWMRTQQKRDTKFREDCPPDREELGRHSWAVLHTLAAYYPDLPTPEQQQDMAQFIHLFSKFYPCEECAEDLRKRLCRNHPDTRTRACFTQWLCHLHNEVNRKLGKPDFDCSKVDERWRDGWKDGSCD
# NLRP3 yeast inh: NALP3 inhibition in yeast; Yeast reconstituted NLRP3/ASC/caspase-1, beta-gal luminescence, 24 h; AID 2825; 0.39% of 330,000 active; inhibition, % at 10 µM;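 active = inhibition of 50% or more; inactive = inhibition below 50%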;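 also: plate controls were induced DMSO wells for no effect and uninduced yeast grown without galactose for full effect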
# PolyA inhibitor: inhibitors of polyadenylation in S. cerevisiae | S. cerevisiae SKY197-pL101 polyadenylation reporter, beta-gal luminescence; efflux-impaired pdr1/pdr3 knockout yeast; score 100 = 6 SD above DMSO | 0.02% of 300,000 active | AID 1875 | activity score, % at 12 µM;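 active = lowest replicate activity score at least 50, where 100 means six control SD above control mean; inconclusive = lowest score under 50 but half or more replicates reach 50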;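 also: yeast exposed to compound for 9 h at 30 °C; higher score means more reporter readthrough which indicates perturbed polyadenylation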
# NALP1 inh: NALP1 inhibition; S. cerevisiae NALP1/ASC/caspase-1 growth, X-gal OD620, 72 h; inhibition, % at 10 µM; 0.61% of 280,000 active; in the data active = inhibition mostly above about 24%, no sharp cut-off; inactive = mostly below about 32%
# Arr AP2 block: human beta-arrestin and AP2 interaction inhibition; FITC-arrestin peptide / GST-AP2 beads, flow cytometry; AP2 beta2 appendage carries R879A mutation; inhibition, % at 10 µM; 0.31% of 340,000 active; AID 504490;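 active = inhibition above a set limit, near 3 SD of compounds lacking own fluorescence, cut at about 54% in these data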;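 also: plate controls were DMSO wells for no effect and 5 µM unlabelled arrestin peptide for full effect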
#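 System: GST-tagged AP2 beta2-adaptin appendage (R879A) on 4 µm glutathione beads / Reagent: FITC-arrestin peptide, 50 nM / Detection: HyperCyt-sampled flow cytometry, FL1 channel, ex 488/em 535 nm / Timing: 12 min plus 1 h, RT / Buffer or medium: PBS plus Tween 20 (0.05%) and BSA (0.1%)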
# The depositor's hits bear a star; ? = inconclusive; · = no result given. Compounds with a hit are over-represented: about 4.6% of the library has one in this group of screens.
SMILES,DSG3 Ab inh,ALR H2O2 inh,NLRP3 yeast inh,PolyA inhibitor,NALP1 inh,Arr AP2 block
CN(Cc1cccc(Cl)c1Cl)C(=O)c1cc(S(=O)(=O)N2CCOCC2)ccc1F,98.5,-41.8,10.5,·,·,-2.5
O=C(CCNC(=O)c1ccco1)NCCc1ccc(Cl)cc1,·,-15.6,20.1,8.7,38.1*,-0.2
O=c1[nH]c(=S)[nH]c2nc(-c3cccs3)cc(C(F)(F)F)c12,71.3*,·,14.7,10.8,-2.9,13.6
Cn1c(=O)c2c(ncn2CC(=O)Nc2cc(S(=O)(=O)N3CCCCC3)ccc2O)n(C)c1=O,125.9,·,10.2,·,·,6.1
Cc1cc(C)cc(N2C(=O)CC(Sc3ncn[nH]3)C2=O)c1 (configuration not stated),98.1,-4.0,28.6,-35.1,57.5*,-10.5
CC(=O)Nc1ccc(SC[C@H](Cc2ccccc2)N2CC[C@@H](O)CCC2=O)cc1,110.7,98.9*,-9.5,·,·,-0.3
CCN1C(=O)CC(C(=O)NC)SC1=Nc1cc(Cl)c(O)c(Cl)c1 (configuration not stated),98.4,98.9*,-18.3,19.8,2.5,9.3
Nc1ccc(NC(=S)Nc2ccccc2)cc1,91.7,38.8,·,-0.7,2.5,11.7
Nc1nc(-c2ccc3c(c2)OCCO3)cs1,104.0,98.6*,25.0,1.2,-25.3,-0.6
Oc1ccccc1C=NCCN1CCN(CCN=Cc2ccccc2O)C1c1ccccc1O (configuration not stated),116.8,·,·,·,·,-16.8
O=C1c2ccccc2NC(c2ccc(-c3ccc(F)cc3)o2)N1O (configuration not stated),96.2,48.5,8.7,·,·,15.2
Cc1cc(NC(=O)CSCC(=O)OCC(=O)c2cccc(Br)c2)no1,·,3.6,9.3,·,·,-4.0
Cc1ccc(/C=C/C(=O)NC2CCCCCCC2)o1,94.7,98.6*,22.2,-35.3,34.1,21.9
COC(CN(C(=O)CCl)C(C(=O)NC1CCCCC1)c1ccc(C)cc1)OC (configuration not stated),83.4,97.0*,·,11.5,36.5,4.1
O=C(C#Cc1ccccc1)Nc1cccc(F)c1,101.9,97.3*,44.1,-17.3,·,4.4
CCCCCCCCCCOC(=O)Cn1c(COc2ccccc2OC)[n+](C)c2ccccc21,119.6,-12.5,24.6,-5.3,37.4*,-8.4
Cc1ccc(N(C(C)C(=O)O)S(=O)(=O)c2c(C)[nH]c(=O)[nH]c2=O)cc1 (configuration not stated),·,-0.5,6.4,-7.4,41.7*,-1.8
COc1ccc(C(=O)Cn2c(C)nc([N+](=O)[O-])c2Br)cc1,107.7,0.5,-1.5,11.7,-15.9,-19.0
CCn1cc(C(=O)O)c(=O)c2cnc(N3CCN(C(=S)NC(=O)c4ccc(OC)cc4)CC3)nc21,97.3,·,12.1,-8.1,-13.8,37.9
CCSc1nnc(NC(=O)c2ccccc2)s1,103.5,-1.0,42.9,-7.8,46.5,-5.6
Cc1ccc(NC(=O)COC(=O)CC2SC(N3CCCC3)=NC2=O)cc1 (configuration not stated),107.1,2.2,7.6,·,·,-0.7
COc1cc2cc(C(=O)Nc3ccc4c(c3)OCCO4)[nH]c2cc1OC,108.0,-15.3,9.8,9.8,5.9,3.4
CCOc1cc(/C=N\NC(=O)Cn2nnc3ccccc32)ccc1O,94.4,55.4,-11.6,9.8,-6.7,-4.0
COc1cc(NS(=O)(=O)c2ccc(-n3cccn3)cc2)cc(OC)c1,101.8,·,·,·,·,·
Cc1ccccc1NS(=O)(=O)c1cccc2nsnc12,93.5,-21.8,-13.7,-8.1,-1.4,-9.9

# Source: PubChem
